Consider eleven compounds from paper PMC7433031 (European journal of medicinal chemistry, 2020).

Experiment [1] concerns CLL patients. The conditions noted are these: cited from earlier work.
In experiment [2] the test system is human platelets. In words: Human platelet viability assay. It counts as cell-based. The conditions noted are these: for IC50: Homo sapiens, Platelet, 48 h, read-out: IC50 48 h treatment Platelets. An outline of the steps:
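Platelets were separated from purchased platelet-rich plasma in acid citrate buffer with 1 μM PGE1 and 0.2 units/mL apyrase (final). Cells were centrifuged and adjusted to 2 × 10⁸/mL in HEPES Tyrode's buffer with 10% FBS, 1 μM PGE1 and 0.2 units/mL apyrase. They were treated for 48 h, with or without a 10 μM pomalidomide block, and read by MTS. IC50 values were curve-fitted. The ratio divides platelet IC50 by 48 h MOLT-4 MTS IC50.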

Experiment [3] relates to MOLT-4 T-ALL cells. In words: MOLT-4 cell viability assay. The format is cell-based, human.
In experiment [4] the target is BCL-XL (Homo sapiens, UniProt Q07817). In words: Western blot of BCL-XL protein levels in MOLT-4 cells. It counts as cell-based. To be noted: 16 h; for BCL-XL degradation in MOLT-4 cells at 100 nM: Western blot (Figure 3). The essentials: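 MOLT-4 cells were treated for 16 h with test compound (100 nM for VHL-based, 50 nM for CRBN-based, or a concentration series for DC50). Other runs used 100 nM over a time course, or 16 h exposure followed by washout into drug-free medium. Some cells were pretreated 2 h with 10 μM pomalidomide or 1 μM MG-132. Immunoblot bands were normalized to β-actin and expressed as % remaining versus vehicle.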
Chain of BCL-XL (Q07817 whole entry): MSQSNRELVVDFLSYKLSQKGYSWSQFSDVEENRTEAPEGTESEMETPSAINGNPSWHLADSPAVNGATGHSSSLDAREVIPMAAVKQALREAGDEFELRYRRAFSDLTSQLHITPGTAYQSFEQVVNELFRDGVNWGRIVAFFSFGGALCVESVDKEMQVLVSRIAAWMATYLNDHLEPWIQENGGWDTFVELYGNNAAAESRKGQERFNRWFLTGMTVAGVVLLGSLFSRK
A general note: Immunoblotting shows a protein as a band on a membrane.

Experiment [5] relates to H146 small cell lung cancer cell line. In words: H146 cell viability assay. It counts as cell-based. The conditions noted are these: Homo sapiens, NCI-H146, 48 h, read-out: IC50 48 h treatment H146. An outline of the steps: (§1)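 NCI-H146 small-cell lung cancer and RS4;11 B-ALL cells maintained in RPMI 1640 plus 10% FBS and 1% penicillin-streptomycin. Cells seeded at 5×10⁴ to 1×10⁵ per well and treated with test compound for 48 h. Viability measured by tetrazolium-based MTS assay, with IC50 calculated from the viability data.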

In experiment [6] the test system is RS4;11 B-cell ALL cell line. Kind of experiment: RS4. The format is cell-based. The conditions noted are these: Homo sapiens, RS4-11, 48 h, read-out: IC50 48 h treatment RS4;11. An outline of the steps:
as §1

Setting [7] is: read-out: IC50, reduction of MOLT-4 cell viability, MOLT-4 cells, 48 h treatment, means of at least three independent experiments (Tables 1-4).
The mark [8] stands for this setting: Homo sapiens, MOLT-4, 48 h, read-out: IC50 48 h treatment MOLT-4.
Where [9] appears, read: Homo sapiens, MOLT-4, 48 h, read-out: IC50, reduction of MOLT-4 cell viability.

Like-named read-outs stand apart in the source and are kept apart here.

Broadly, the IC50 is the concentration at which inhibition is half-maximal.

As to `CC1(C)CCC(CN2CCN(c3ccc(C(=O)NS(=O)(=O)c4ccc(NCC5CCOCC5)c([N+](=O)[O-])c4)c(Oc4cnc5[nH]ccc5c4)c3)CC2)=C(c2ccc(Cl)cc2)C1` [venetoclax], in experiment [1], the complete remission rate is listed as 20% and the overall response rate was 71–79%.

Turning to “navitoclax [ABT-263, reference compound]”, in experiment [2] (MOLT-4 versus human platelets), the “selectivity for MOLT-4 cells over human platelets” value was “no selectivity”. Also, in experiment [2] (platelets IC50 / MOLT-4 IC50, 48 h), the “IC50 ratio between human platelets and MOLT-4 cells” value was found to be 1.1.

On to “(2S,4R)-1-((S)-2-(2-(2-(2-(4-((R)-3-((4-(N-(4-(4-((4’-Chloro-4,4-dimethyl-3,4,5,6-tetrahydro-[1,1’-biphenyl]-2-yl)methyl)piperazin-1-yl)benzoyl)sulfamoyl)-2-((trifluoromethyl)sulfonyl)phenyl)amino)-4-(phenylthio)butyl)piperazin-1-yl)ethoxy)ethoxy)acetamido)-3,3-dimethylbutanoyl)-4-hydroxy-N-((S)-1-(4-(4-methylthiazol-5-yl)phenyl)ethyl)pyrrolidine-2-carboxamide [Compound 4b]”, for which the “times less potent than 4a in reducing MOLT-4 cell viability” value in experiment [3] (MOLT-4, versus 4a) was ~ 6 times. In addition, the IC50 in experiment [3] (setting [7]) was found to be 914 nM. Further, the “BCL-XL degradation in MOLT-4 cells at 100 nM” value (“BCL-XL degradation … at 100 nM” for short) in experiment [4] is reported as “slightly more potent in inducing BCL-XL degradation than 4a”.

As for `CN(CCCCCCCn1cc(COCCOCCNc2cccc3c2C(=O)N(C2CCC(=O)NC2=O)C3=O)nn1)CC[C@H](CSc1ccccc1)Nc1ccc(S(=O)(=O)NC(=O)c2ccc(N3CCN(CC4=C(c5ccc(Cl)cc5)CCC(C)(C)C4)CC3)cc2)cc1S(=O)(=O)C(F)(F)F` (stereo partly drawn) [Compound 15a, 4-(4-((4’-Chloro-4,4-dimethyl-3,4,5,6-tetrahydro-[1,1’-biphenyl]-2-yl)methyl)piperazin-1-yl)-N-((4-(((2R)-4-((7-(4-((2-(2-((2-(2,6-dioxopiperidin-3-yl)-1,3-dioxoisoindolin-4-yl)amino)ethoxy)ethoxy)methyl)-1H-1,2,3-triazol-1-yl)heptyl)(methyl)amino)-1-(phenylthio)butan-2-yl)amino)-3-((trifluoromethyl)sulfonyl)phenyl)sulfonyl)benzamide], the IC50 was 29.2 nM in experiment [3] (setting [8]); 29.2 nM in experiment [3] (setting [9]); 6250 nM in experiment [2]; 61.7 nM in experiment [5]; 62.2 nM in experiment [6]. Further, the “BCL-XL degradation in MOLT-4 cells at 50 nM” value in experiment [4] (50 nM, Western blot (Figure 4)) is reported as “better BCL-XL degraders than their amide analogs”.

Consider `CC1(C)CCC(c2ccc(Cl)cc2)=C(CN2CCN(c3ccc(C(=O)NS(=O)(=O)c4ccc(N[C@H](CCN5CCN(C(=S)NCCOCCOCCNc6cccc7c6C(=O)N([C@@H]6CCC(=O)NC6=O)C7=O)CC5)CSc5ccccc5)c(S(=O)(=O)C(F)(F)F)c4)cc3)CC2)C1` (racemic) [Compound 11b, 4-(4-((2-(4-Chlorophenyl)-5,5-dimethylcyclohex-1-enyl)methyl)piperazin-1-yl)-N-(4-((2R)-4-(4-(2-(2-(2-(2-(2,6-dioxopiperidin-3-yl)-1,3-dioxoisoindolin-4-ylamino)ethoxy)ethoxy)ethylcarbamothioyl)piperazin-1-yl)-1-(phenylthio)butan-2-ylamino)-3-(trifluoromethylsulfonyl)phenylsulfonyl)benzamide], for which the “fold decrease in potency compared to 11a” value in experiment [3] (MOLT-4, versus 11a) is on record as ~ 6 fold.

As to `Cc1ncsc1-c1ccc([C@H](C)NC(=O)[C@@H]2C[C@@H](O)CN2C(=O)[C@@H](NC(=O)CCOCCC(=O)N2CCN(CC[C@H](CSc3ccccc3)Nc3ccc(S(=O)(=O)NC(=O)c4ccc(N5CCN(CC6=C(c7ccc(Cl)cc7)CCC(C)(C)C6)CC5)cc4)cc3S(=O)(=O)C(F)(F)F)CC2)C(C)(C)C)cc1` [Compound 3a, (2S,4R)-1-((S)-2-(3-(3-(4-((R)-3-((4-(N-(4-(4-((4’-Chloro-4,4-dimethyl-3,4,5,6-tetrahydro-[1,1’-biphenyl]-2-yl)methyl)piperazin-1-yl)benzoyl)sulfamoyl)-2-((trifluoromethyl)sulfonyl)phenyl)amino)-4-(phenylthio)butyl)piperazin-1-yl)-3-oxopropoxy)propanamido)-3,3-dimethylbutanoyl)-4-hydroxy-N-((S)-1-(4-(4-methylthiazol-5-yl)phenyl)ethyl)pyrrolidine-2-carboxamide], the “times less potent than 1e in MOLT-4 cell viability” value in experiment [3] (MOLT-4, versus 1e) was ~ 4 times.

In the case of `Cc1ncsc1-c1ccc([C@H](C)NC(=O)[C@@H]2C[C@@H](O)CN2C(=O)[C@@H](NC(=O)CCCCCC(=O)N(C)CC[C@H](CSc2ccccc2)Nc2ccc(S(=O)(=O)NC(=O)c3ccc(N4CCN(CC5=C(c6ccc(Cl)cc6)CCC(C)(C)C5)CC4)cc3)cc2S(=O)(=O)C(F)(F)F)C(C)(C)C)cc1` [Compound 5, N^1-((R)-3-((4-(N-(4-(4-((4’-Chloro-4,4-dimethyl-3,4,5,6-tetrahydro-[1,1’-biphenyl]-2-yl)methyl)piperazin-1-yl)benzoyl)sulfamoyl)-2-((trifluoromethyl)sulfonyl)phenyl)amino)-4-(phenylthio)butyl)-N^7-((S)-1-((2S,4R)-4-hydroxy-2-(((S)-1-(4-(4-methylthiazol-5-yl)phenyl)ethyl)carbamoyl)pyrrolidin-1-yl)-3,3-dimethyl-1-oxobutan-2-yl)-N^1-methylheptanediamide], the “BCL-XL degradation … at 100 nM” value in experiment [4] is reported as “weak BCL-XL degradation”.

Regarding “(2S,4R)-1-((S)-2-(2-(2-(4-((R)-3-((4-(N-(4-(4-((4’-Chloro-4,4-dimethyl-3,4,5,6-tetrahydro-[1,1’-biphenyl]-2-yl)methyl)piperazin-1-yl)benzoyl)sulfamoyl)-2-((trifluoromethyl)sulfonyl)phenyl)amino)-4-(phenylthio)butyl)piperazin-1-yl)ethoxy)acetamido)-3,3-dimethylbutanoyl)-4-hydroxy-N-((S)-1-(4-(4-methylthiazol-5-yl)phenyl)ethyl)pyrrolidine-2-carboxamide [Compound 4a]”, the IC50 in experiment [3] (setting [7]) worked out at 151 nM.

As to `Cc1ncsc1-c1ccc([C@H](C)NC(=O)[C@@H]2C[C@@H](O)CN2C(=O)[C@@H](NC(=O)CCCCCCN(C)CC[C@H](CSc2ccccc2)Nc2ccc(S(=O)(=O)NC(=O)c3ccc(N4CCN(CC5=C(c6ccc(Cl)cc6)CCC(C)(C)C5)CC4)cc3)cc2S(=O)(=O)C(F)(F)F)C(C)(C)C)cc1` [Compound 6c, (2S,4R)-1-((S)-2-(7-(((R)-3-((4-(N-(4-(4-((4’-Chloro-4,4-dimethyl-3,4,5,6-tetrahydro-[1,1’-biphenyl]-2-yl)methyl)piperazin-1-yl)benzoyl)sulfamoyl)-2-((trifluoromethyl)sulfonyl)phenyl)amino)-4-(phenylthio)butyl)(methyl)amino)heptanamido)-3,3-dimethylbutanoyl)-4-hydroxy-N-((S)-1-(4-(4-methylthiazol-5-yl)phenyl)ethyl)pyrrolidine-2-carboxamide], the “BCL-XL degradation … at 100 nM” value in experiment [4] is given as “the most potent degrader among its analogs”.

Turning to `CC1(C)CCC(c2ccc(Cl)cc2)=C(CN2CCN(c3ccc(C(=O)NS(=O)(=O)c4ccc(N[C@H](CCN5CCN(CCOCCOCCOCCNc6cccc7c6C(=O)N(C6CCC(=O)NC6=O)C7=O)CC5)CSc5ccccc5)c(S(=O)(=O)C(F)(F)F)c4)cc3)CC2)C1` (stereo partly drawn) [Compound 12c, 4-(4-((4’-Chloro-4,4-dimethyl-3,4,5,6-tetrahydro-[1,1’-biphenyl]-2-yl)methyl)piperazin-1-yl)-N-((4-(((2R)-4-(4-(2-(2-(2-(2-((2-(2,6-dioxopiperidin-3-yl)-1,3-dioxoisoindolin-4-yl)amino)ethoxy)ethoxy)ethoxy)ethyl)piperazin-1-yl)-1-(phenylthio)butan-2-yl)amino)-3-((trifluoromethyl)sulfonyl)phenyl)sulfonyl)benzamide], the IC50 in experiment [3] (setting [8]) worked out at 17.3 nM; in experiment [3] (setting [9]), 17.3 nM; in experiment [2] it was 1560 nM; in experiment [5], 24.6 nM; in experiment [6] it was 38.5 nM.

`CN(CCCNc1cccc2c1C(=O)N(C1CCC(=O)NC1=O)C2=O)CC[C@H](CSc1ccccc1)Nc1ccc(S(=O)(=O)NC(=O)c2ccc(N3CCN(CC4=C(c5ccc(Cl)cc5)CCC(C)(C)C4)CC3)cc2)cc1S(=O)(=O)C(F)(F)F` (stereo partly drawn) [Compound 16a, 4-(4-((4’-Chloro-4,4-dimethyl-3,4,5,6-tetrahydro-[1,1’-biphenyl]-2-yl)methyl)piperazin-1-yl)-N-((4-(((2R)-4-((3-((2-(2,6-dioxopiperidin-3-yl)-1,3-dioxoisoindolin-4-yl)amino)propyl)(methyl)amino)-1-(phenylthio)butan-2-yl)amino)-3-((trifluoromethyl)sulfonyl)phenyl)sulfonyl)benzamide]: the IC50 in experiment [3] (setting [8]) is 32.5 nM; in experiment [3] (setting [9]), 32.5 nM; in experiment [2], 3300 nM; in experiment [5], 70.2 nM; in experiment [6] it was 129 nM.
